Screening data (PubChem)
Sampled rows, rich in hits. Any-hit rate of the full collection: about 1.4%.
CCR6 antag: blocks CCL20-driven beta-arrestin recruitment at human CCR6; 340,000 tested, 0.49% active; CHO-K1 CCR6 PathHunter beta-arrestin, luminescence, CCL20-stimulated; P51684; inhibition, % at 20 µM;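 active means compounds whose inhibition of the agonist-driven luminescence signal at 20 µM reaches about 50%, limit read from the data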;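 further: cells stimulated with CCL20 at 14 nM final; plate controls were DMSO with CCL20 for no effect and DMSO without agonist for full effect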
A3A deaminase: inhibitors of human APOBEC3A DNA deaminase. AID 493011. P31941. inhibition, % at 20 µM. recombinant A3A, FAM/TAMRA ssDNA deamination fluorescence. 330,000 tested, 0.41% active;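 active means at least 40% inhibition at 20 µM here, with at most 30% in a related deaminase screen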;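 further: plate controls were A3A with DMSO for no effect and wells lacking A3A enzyme for full effect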
Target sequence (P31941 whole entry, looked up): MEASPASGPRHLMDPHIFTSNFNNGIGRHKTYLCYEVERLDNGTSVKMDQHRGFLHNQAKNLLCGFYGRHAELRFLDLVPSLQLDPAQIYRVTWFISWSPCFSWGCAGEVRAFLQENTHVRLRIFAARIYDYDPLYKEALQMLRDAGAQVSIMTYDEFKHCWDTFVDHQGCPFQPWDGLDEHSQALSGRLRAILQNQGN
A3G deaminase: inhibitors of human APOBEC3G DNA deaminase; Q9HC16; recombinant A3G, ssDNA deamination FAM/TAMRA fluorescence; inhibition, % at 20 µM; 330,000 tested, 0.28% active;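 active means inhibition of at least 40% at 20 µM, with no more than 30% in the related APOBEC3A deaminase screen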;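 further: plate controls were DMSO wells with A3G for no effect and wells lacking A3G enzyme for full effect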
APJ agonist: agonists of human APJ apelin receptor. CHO-K1 APJ PathHunter beta-arrestin, luminescence; 0% DMSO wells, 100% apelin. activation, % at 20 µM. 330,000 tested, 0.11% active;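 active means activation more than six SD over the plate average, tested at 20 µM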;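 further: 0% = DMSO alone and 100% = apelin-13 at 10 nM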
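Test system – PathHunter CHO-K1 APJ (AGTRL-1) beta-arrestin reporter cells · Input – 1000 cells/well · Compound – single test compound dose, 20 µM final, 1% DMSO · Times – compound stimulation 90 min at 25 °C, detection 60 min · Technique – beta-gal luminescence · Read-out basis – APJ–arrestin association signal · Control set – negative DMSO alone, positive Apelin-13 at 10 nM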
APJ antag: antagonists of human APJ apelin receptor | P35414 | CHO-K1 APJ beta-arrestin complementation, luminescence | inhibition, % at 20 µM | 330,000 tested, 0.32% active | AID 2521;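 active means inhibition above about 40% at 20 µM, limit read from the data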;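 further: cells challenged with 10 nM apelin-13 agonist together with compound; plate controls were apelin-13 plus DMSO wells for no effect and DMSO wells lacking apelin-13 for full effect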
CXCR6 inh: blocks human CXCR6 beta-arrestin recruitment | CHO-K1 PathHunter CXCR6 beta-arrestin, luminescence | inhibition, % at 20 µM | 360,000 tested, 0.36% active | AID 602244; in the data active means inhibition above about 34%, passing the limit was not always enough;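 further: antagonist mode with CXCL16 agonist at 10 nM final; 0% = 10 nM CXCL16 with DMSO and 100% = unstimulated wells without agonist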
Target sequence (O00574 whole entry, looked up): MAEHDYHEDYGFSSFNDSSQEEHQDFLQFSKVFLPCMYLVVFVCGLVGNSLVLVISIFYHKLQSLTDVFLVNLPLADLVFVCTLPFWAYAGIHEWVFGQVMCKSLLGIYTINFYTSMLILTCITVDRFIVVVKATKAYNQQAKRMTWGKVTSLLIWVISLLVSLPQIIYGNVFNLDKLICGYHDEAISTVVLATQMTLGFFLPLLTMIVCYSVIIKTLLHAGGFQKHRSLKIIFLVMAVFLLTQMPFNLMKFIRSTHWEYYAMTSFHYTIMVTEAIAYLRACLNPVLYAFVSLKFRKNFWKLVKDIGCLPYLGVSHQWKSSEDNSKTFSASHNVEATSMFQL
APOBEC3A confirm: APOBEC3A (human) deaminase inhibition, confirmed. shares compounds with A3A deaminase. inhibition, % at 20 µM. recombinant A3A, ssDNA deaminase UDG fluorescence assay. 1,400 tested, 63% active;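 active means inhibition reaching a set limit, 80% of the first screen's cutoff, at 20 µM in any replicate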;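 further: plate controls were DMSO wells with A3A for no effect and wells lacking A3A enzyme for full effect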
UDG A3A counter: inhibits UDG, flagging false APOBEC3A inhibitors. shares compounds with A3A deaminase. UDG counterscreen, FAM/TAMRA uracil oligo fluorescence. inhibition, % at 20 µM. 1,000 tested, under 10 active. AID 504714; call rule not given here
* marks the source's active call; other numbers are inactive results.

`O=c1c2c([N+](=O)[O-])cc([N+](=O)[O-])cc2nc2ccccn12` gave CCR6 antag 4, A3A deaminase 6, A3G deaminase 8, APJ agonist 4, APJ antag -18 and CXCR6 inh 2.
CCN(C(=O)c1cc2c(s1)-c1ccccc1S(=O)(=O)C2)c1cc(OC)ccc1OC was read as CCR6 antag 19, A3A deaminase -2, A3G deaminase -8, APJ agonist -4, APJ antag 9 and CXCR6 inh 6.
For Cc1ccnc(SCC(=O)Nc2sc3c(c2C#N)CCCC3)n1 the results were CCR6 antag 17, A3A deaminase -15, A3G deaminase -6, APJ agonist 3, APJ antag 1 and CXCR6 inh -5.
COc1ccc2[nH]c(=O)c(CN(C(C)=O)c3cccc(C)c3)cc2c1 was read as CCR6 antag 9, A3A deaminase -3, A3G deaminase -5, APJ agonist -3, APJ antag -8 and CXCR6 inh 2.
For CCN1C(=NCCOC)N[C@@H](c2cccc(C(F)(F)F)c2)C(C(=O)OC)=C1C the results were CCR6 antag 2, A3A deaminase 45*, A3G deaminase 14, APJ agonist -4, APJ antag 10, CXCR6 inh 9, APOBEC3A confirm 80* and UDG A3A counter -2.
Screening O=[N+]([O-])c1ccc2nc(N3CCCC3)sc2c1 returned CCR6 antag 0, A3A deaminase 45*, A3G deaminase 18, APJ agonist -2, APJ antag 6, CXCR6 inh 4, APOBEC3A confirm 55* and UDG A3A counter -1.
For Cc1ccc(OCC(=O)Nc2nnc(S(=O)(=O)N3CCC(C)CC3)s2)cc1 the results were CCR6 antag 9, A3A deaminase 43*, A3G deaminase 21, APJ agonist -1, APJ antag -18, CXCR6 inh -5 and APOBEC3A confirm 20.
`CCC(C)C(NC(N)=O)C(=O)Nc1ccc(C)c(Cl)c1` (stereo unspecified) gave CCR6 antag 6, A3A deaminase 56*, A3G deaminase 6, APJ agonist -2, APJ antag 4, CXCR6 inh -10 and APOBEC3A confirm 2.
Screening COc1cc(C(=O)N=c2sccn2C)c([N+](=O)[O-])cc1OC returned CCR6 antag -7, A3A deaminase 53*, A3G deaminase 10, APJ agonist -1, APJ antag -1, CXCR6 inh 0 and APOBEC3A confirm 6.
CC(=O)Oc1ccc(/C=N/NC(=O)C2CCCN2S(=O)(=O)c2ccc(Cl)cc2)cc1 (stereo unspecified) was read as CCR6 antag 14, A3A deaminase 61*, A3G deaminase 16, APJ agonist 2, APJ antag 20, CXCR6 inh 2, APOBEC3A confirm 71* and UDG A3A counter -4.
For CCCCCCn1c(=O)n2n(c1=O)C[C@]1(OC(=O)Nc3c(C)noc3C)CN(S(=O)(=O)c3ccc(C)cc3)C[C@]1(O)C2 the results were CXCR6 inh -14.
Screening CCc1ccccc1N1C(=O)[C@@H]2Cc3ccccc3CN2C1=O returned CCR6 antag -1, A3A deaminase 3, A3G deaminase 6, APJ agonist -2, APJ antag 5 and CXCR6 inh -6.
For CCc1cc(=O)oc2cc(C)c(CN3CCCC3)c(O)c12 the results were CCR6 antag 5, A3A deaminase 41*, A3G deaminase 17, APJ agonist -2, APJ antag -2, CXCR6 inh 2 and APOBEC3A confirm 54*.
Screening CC(C)OCCCNC(=O)C1CC(=O)N(CCc2ccccc2)C1 (stereo unspecified) returned CCR6 antag 4, A3A deaminase -2, A3G deaminase -9, APJ agonist 1, APJ antag -7 and CXCR6 inh 0.
Screening O=C(N/N=C/c1ccc2c(c1)OCO2)c1ccc(COCC(F)(F)C(F)F)cc1 returned CCR6 antag 5, A3A deaminase 98*, A3G deaminase -6, APJ agonist 2, APJ antag -8, CXCR6 inh 1, APOBEC3A confirm -1 and UDG A3A counter -2.
For CCN(Cc1ccc(OC)c(F)c1)C(=O)C1CCCO1 (stereo unspecified) the results were CCR6 antag 10, A3A deaminase 56*, A3G deaminase 5, APJ agonist -1, APJ antag 33, CXCR6 inh -2, APOBEC3A confirm 32* and UDG A3A counter -3.
O=C1Nc2ccccc2/C1=N/N=C/c1cccc(O)c1 was read as CCR6 antag -3, A3A deaminase -5, A3G deaminase -7, APJ agonist -2, APJ antag 5 and CXCR6 inh 3.
Screening Cc1c(NC(=O)c2cc(-n3cnnc3)ccc2Cl)cccc1-c1nc2ccccc2o1 returned CCR6 antag 11, A3A deaminase 46*, A3G deaminase 25, APJ agonist -4, APJ antag 2, CXCR6 inh -3, APOBEC3A confirm 64* and UDG A3A counter -2.
`O=C(NCCc1ccccc1)c1ccc2c(c1)OCCCO2` gave CCR6 antag 0, A3A deaminase 42*, A3G deaminase 6, APJ agonist 1, APJ antag -7, CXCR6 inh 0, APOBEC3A confirm 51* and UDG A3A counter 2.
`O=C1OC(c2ccc3c(c2)OCO3)=N/C1=C\c1ccc(C(=O)O)cc1` gave CCR6 antag 8, A3A deaminase 40*, A3G deaminase 11, APJ agonist -3, APJ antag 14, CXCR6 inh 0, APOBEC3A confirm 32* and UDG A3A counter -3.
O=C(Nc1ccc2cn[nH]c2c1)c1c(Cl)cccc1Cl was read as CCR6 antag 1, A3A deaminase -3, A3G deaminase -8, APJ agonist 0, APJ antag -3 and CXCR6 inh -5.
Screening Cc1ccoc1C(=O)NCc1occc1C(=O)O returned CCR6 antag -4, A3A deaminase 40, A3G deaminase 10, APJ agonist -5, APJ antag -3, CXCR6 inh 2 and APOBEC3A confirm 28.
Screening CN(C)c1ccc(O)c2c1CC1CC3C(N(C)C)C(=O)C(C(N)=O)=C(O)[C@@]3(O)C(=O)C1=C2O (stereo partly specified) returned CCR6 antag 9, A3A deaminase 40*, A3G deaminase -3, APJ agonist -4, APJ antag 16, CXCR6 inh 4, APOBEC3A confirm -1 and UDG A3A counter -3.
For O=C(N/N=C(\c1ccccc1)c1cccnc1)c1ccc(O)cc1 the results were CCR6 antag 12, A3A deaminase -2, A3G deaminase -2, APJ agonist -3, APJ antag 1 and CXCR6 inh 1.
